Data taken from ChEMBL document CHEMBL1123302, “Antagonists of substance P. Further modifications of substance P antagonists obtained by replacing either positions 7, 9 or 7, 8 and 11 of SP with D-amino acid residues” (J Med Chem, 1986).
pIC50: −log10 of the molar value.

Assays:
[1] = target: Substance-P receptor (Cavia porcellus) (UniProt P30547); test: In vitro inhibition of substance P (6-11) hexapeptide induced contractions of the guinea pig ileum at 10 uM.; type: tissue-based
Summary of the method: (§1)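 Agonist (SP or SP(6-11)-hexapeptide) dose-response curves on a 3-min cycle with 1-min contact, then washout. Dose ratio = agonist EC50 with antagonist / EC50 alone. At least two preparations per compound; ratios below 2 taken as insignificant.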

[2] = target: Substance-P receptor (Cavia porcellus) (UniProt P30547); test: In vitro inhibition of substance P (6-11) hexapeptide induced contractions of the guinea pig ileum at 5 uM.; type: tissue-based; summary of the method: as §1
[3] = target: Substance-P receptor (Cavia porcellus) (UniProt P30547); test: In vitro inhibition of substance P induced contractions of the guinea pig ileum at 5 uM.; type: tissue-based; summary of the method: as §1
[4] = target: Substance-P receptor (Cavia porcellus) (UniProt P30547); test: In vitro inhibition of substance P induced contractions of the guinea pig ileum at 10 uM.; type: tissue-based; summary of the method: as §1
[5] = target: Substance-P receptor (Rattus norvegicus) (UniProt P14600); test: Antagonistic activity against Substance P receptor in rat spinal cord at concentration of 50 uM.
Sequence of Substance-P receptor (Rattus norvegicus) (P14600 whole entry, looked up): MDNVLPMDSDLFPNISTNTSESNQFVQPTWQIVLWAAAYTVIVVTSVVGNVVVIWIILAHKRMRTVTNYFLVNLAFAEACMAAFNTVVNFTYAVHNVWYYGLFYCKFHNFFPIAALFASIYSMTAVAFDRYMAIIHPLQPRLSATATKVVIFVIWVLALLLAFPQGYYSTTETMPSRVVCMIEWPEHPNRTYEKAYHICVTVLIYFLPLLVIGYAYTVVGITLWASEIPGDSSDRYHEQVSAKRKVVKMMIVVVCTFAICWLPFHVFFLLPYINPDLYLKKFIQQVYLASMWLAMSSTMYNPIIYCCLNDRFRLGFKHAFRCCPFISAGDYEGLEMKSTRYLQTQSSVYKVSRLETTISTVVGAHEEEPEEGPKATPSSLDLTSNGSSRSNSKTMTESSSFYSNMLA

[6] = target: Substance-P receptor (Rattus norvegicus) (UniProt P14600); test: Antagonistic activity against Substance P receptor in rat spinal cord at concentration of 5 uM.
[7] = target: Substance-P receptor (Rattus norvegicus) (UniProt P14600); test: Antagonistic activity against Substance P(6-11) receptor in rat spinal cord at concentration of 5 uM.
[8] = target: Substance-P receptor (Rattus norvegicus) (UniProt P14600); test: Antagonistic activity against Substance P(6-11) receptor in rat spinal cord at concentration of 50 uM.
[9] = target: Metabotropic glutamate receptor 3 (Rattus norvegicus) (UniProt P31422); test: Antagonistic activity against Glutamate receptor in rat spinal cord at concentration of 50 uM.; type: functional, tissue-based
Sequence of Metabotropic glutamate receptor 3 (Rattus norvegicus) (P31422 23-879 limits assumed): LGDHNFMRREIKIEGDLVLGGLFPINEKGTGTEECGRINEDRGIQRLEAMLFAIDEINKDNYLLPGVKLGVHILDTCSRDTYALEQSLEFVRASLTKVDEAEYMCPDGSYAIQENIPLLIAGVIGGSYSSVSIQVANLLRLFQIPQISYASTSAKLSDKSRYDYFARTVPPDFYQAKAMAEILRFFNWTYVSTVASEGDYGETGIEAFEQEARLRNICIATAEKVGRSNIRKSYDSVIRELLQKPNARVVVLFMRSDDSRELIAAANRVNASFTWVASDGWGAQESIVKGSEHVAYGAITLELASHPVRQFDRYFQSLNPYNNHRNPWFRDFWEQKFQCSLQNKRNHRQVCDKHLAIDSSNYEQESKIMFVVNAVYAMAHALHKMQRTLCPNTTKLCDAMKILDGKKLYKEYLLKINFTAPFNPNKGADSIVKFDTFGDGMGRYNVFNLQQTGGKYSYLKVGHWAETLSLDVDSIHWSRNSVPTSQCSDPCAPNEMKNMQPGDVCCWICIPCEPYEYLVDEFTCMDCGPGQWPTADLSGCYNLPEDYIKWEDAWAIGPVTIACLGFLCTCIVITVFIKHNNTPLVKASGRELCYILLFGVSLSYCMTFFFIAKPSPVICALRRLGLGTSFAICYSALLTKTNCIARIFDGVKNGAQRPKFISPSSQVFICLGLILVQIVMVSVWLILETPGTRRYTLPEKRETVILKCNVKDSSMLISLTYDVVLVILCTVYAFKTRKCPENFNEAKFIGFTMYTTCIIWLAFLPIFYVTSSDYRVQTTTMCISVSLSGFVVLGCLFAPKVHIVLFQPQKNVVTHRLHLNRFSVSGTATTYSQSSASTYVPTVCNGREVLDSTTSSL
Summary of the method: (§2)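 Neonatal rat spinal cord, hemisected sagittally, superfused at 1 mL/min with oxygenated Krebs-Henseleit medium containing 0.5% urethane at room temperature. Agonists were given in 2-mL doses in the superfusate. Antagonist was superfused continuously for at least 15 min before agonist retesting. Read-out was ventral root depolarization (DC potential, ventral root vs cord body), measured as amplitude and area of response.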

Substance-P receptor = Substance-P receptor (Rattus norvegicus, UniProt P14600); test: Histamine releasing activity of Substance P from isolated rat peritoneal mast cells; type: functional
Sequence of Substance-P receptor (P14600 whole entry): as the sequence (P14600 whole entry, looked up) above
Summary of the method: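 Histamine release from isolated rat peritoneal mast cells, method of Fretwell et al. Dose-response curves were built over a range of concentrations, and EC50 values were calculated from the curves.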

[10] = target: Metabotropic glutamate receptor 3 (Rattus norvegicus) (UniProt P31422); test: Antagonistic activity against Glutamate receptor in rat spinal cord at concentration of 5 uM.; type: functional, tissue-based; summary of the method: as §2
[11] = target: Substance-P receptor (Rattus norvegicus) (UniProt P14600); test: Antagonistic activity against Substance P(6-11) receptor in rat spinal cord at concentration of 10 uM.
[12] = target: Metabotropic glutamate receptor 3 (Rattus norvegicus) (UniProt P31422); test: Antagonistic activity against Glutamate receptor in rat spinal cord at concentration of 10 uM.; type: functional, tissue-based; summary of the method: as §2
[13] = target: Substance-P receptor (Rattus norvegicus) (UniProt P14600); test: Antagonistic activity against Substance P receptor in rat spinal cord at concentration of 10 uM.

Sequence of Substance-P receptor (Cavia porcellus) (P30547 whole entry): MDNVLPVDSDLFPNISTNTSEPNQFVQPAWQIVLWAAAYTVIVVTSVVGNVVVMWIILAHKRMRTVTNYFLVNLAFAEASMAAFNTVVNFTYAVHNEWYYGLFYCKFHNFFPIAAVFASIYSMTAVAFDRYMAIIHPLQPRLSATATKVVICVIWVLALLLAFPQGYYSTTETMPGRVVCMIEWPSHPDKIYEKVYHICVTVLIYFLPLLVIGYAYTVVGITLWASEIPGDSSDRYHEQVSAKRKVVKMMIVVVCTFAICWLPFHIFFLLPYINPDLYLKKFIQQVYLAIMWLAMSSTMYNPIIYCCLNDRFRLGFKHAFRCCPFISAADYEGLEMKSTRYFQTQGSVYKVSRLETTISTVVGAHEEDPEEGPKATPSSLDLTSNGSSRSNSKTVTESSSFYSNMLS

Row | SMILES | Activity [1] | Activity [2] | Activity [3] | Activity [4] | other results
1 | COC(=O)[C@@H](CCSC)NC(=O)[C@H](CC(C)C)SCCNC(=O)[C@H](Cc1ccccc1)NC(=O)[C@@H](Cc1ccccc1)NC(=O)[C@H](CCC(N)=O)NC(=O)[C@H](CCC(N)=O)NC(=O)C1CCCN1C(=O)OC(C)(C)C (stereo in doubt) | 10 dose ratio | 3 dose ratio | < 2 dose ratio | 2.3 dose ratio | Change in amplitude response [5]: -54%; Change in amplitude response [6]: 40%; Change in amplitude response [7]: -28%; Change in amplitude response [8]: -74%; Change in amplitude response [9]: -43%
2 | CSCC[C@H](NC(=O)[C@H](CC(C)C)NC(=O)[C@@H](Cc1c[nH]c2ccccc12)NC(=O)[C@H](Cc1ccccc1)NC(=O)[C@@H](Cc1ccccc1)NC(=O)[C@H](CCCNC(=N)N)NC(=O)[C@H](CC(N)=O)NC(=O)[C@@H]1CCCN1C(=O)[C@H](CCCCNC(=O)OCc1ccccc1)NC(=O)[C@H]1CCCN1C(=O)[C@H](CCCNC(=N)N)NC(=O)OCc1ccccc1)C(N)=O |  |  |  |  | pIC50 (Substance-P receptor): 6.30
3 | COC(=O)[C@@H](CCSC)NC(=O)[C@@H](CC(C)C)SCCNC(=O)[C@@H](Cc1ccccc1)NC(=O)[C@@H](Cc1ccccc1)NC(=O)[C@H](CCC(N)=O)NC(=O)[C@H](CCC(N)=O)NC(=O)[C@H]1CCCN1C(=O)[C@H](CCCCNC(=O)OCc1ccccc1)NC(=O)[C@H]1CCCN1C(=O)[C@H](CCCN=C(N)N)NC(=O)OCc1ccccc1 |  |  |  |  | pIC50 (Substance-P receptor): 4.60
4 | CSCCC(NC(=O)C(CC(C)C)NC(=O)[C@@H](Cc1c[nH]c2ccccc12)NC(=O)[C@H](Cc1ccccc1)NC(=O)[C@@H](Cc1c[nH]c2ccccc12)NC(=O)[C@H](CCC(N)=O)NC(=O)[C@H](CCC(N)=O)NC(=O)[C@@H]1CCCN1C(=O)[C@H](CCCCN)NC(=O)[C@H]1CCCN1C(=O)[C@@H](N)CCCNC(=N)N)C(N)=O (stereo in doubt) |  |  |  |  | pIC50 (Substance-P receptor): 5.40
5 | COC(=O)[C@@H](CCSC)NC(=O)[C@H](CC(C)C)SCCNC(=O)[C@H](Cc1ccccc1)NC(=O)[C@@H](Cc1ccccc1)NC(=O)[C@H](CCCN=C(N)N)NC(=O)[C@H](CC(N)=O)NC(=O)OCc1ccccc1 | 225 dose ratio | 69 dose ratio | 5.8 dose ratio | 18.2 dose ratio | 
6 | COC(=O)[C@H](CCSC)NC(=O)[C@H](CC(C)C)NC(=O)[C@@H](Cc1c[nH]c2ccccc12)NC(=O)[C@H](Cc1ccccc1)NC(=O)[C@@H](Cc1ccccc1)NC(=O)[C@H](CCCN=C(N)N)NC(=O)[C@H](CC(N)=O)NC(=O)C1CCCN1C(=O)[C@H](CCCCN)NC(=O)C1CCCN1C(=O)[C@@H](N)CCCN=C(N)N (stereo in doubt) | 4 dose ratio | 2.2 dose ratio | 2.2 dose ratio | 6 dose ratio | 
7 | COC(=O)[C@H](CCSC)NC(=O)[C@H](CC(C)C)NC(=O)[C@@H](Cc1c[nH]c2ccccc12)NC(=O)[C@H](Cc1ccccc1)NC(=O)[C@@H](Cc1ccccc1)NC(=O)[C@H](CCCCN)NC(=O)[C@H](CC(N)=O)NC(=O)C1CCCN1C(=O)[C@H](CCCCN)NC(=O)C1CCCN1C(=O)[C@@H](N)CCCN=C(N)N (stereo in doubt) | < 2 dose ratio | < 2 dose ratio | < 2 dose ratio | < 2 dose ratio | Change in amplitude response [11]: -54%; Change in amplitude response [12]: 8%; Change in amplitude response [13]: 9%
8 | COC(=O)[C@@H](CCSC)NC(=O)C(CC(C)C)SCCNC(=O)[C@H](Cc1ccccc1)NC(=O)[C@@H](Cc1ccccc1)NC(=O)[C@H](CCC(N)=O)NC(=O)[C@H](CCC(N)=O)NC(=O)C1CCCN1C(=O)OC(C)(C)C (stereo in doubt) | < 2 dose ratio | < 2 dose ratio | < 2 dose ratio | < 2 dose ratio | Change in amplitude response [5]: -62%; Change in amplitude response [6]: 42%; Change in amplitude response [7]: -7%; Change in amplitude response [8]: -80%; Change in amplitude response [9]: -50%
9 | COC(=O)[C@@H](CCSC)NC(=O)[C@H](CC(C)C)SCCNC(=O)[C@@H](Cc1ccccc1)NC(=O)[C@@H](Cc1ccccc1)NC(=O)[C@H](CCC(N)=O)NC(=O)[C@H](CCC(N)=O)NC(=O)[C@H]1CCCN1C(=O)[C@H](CCCCNC(=O)OCc1ccccc1)NC(=O)[C@H]1CCCN1C(=O)[C@H](CCCNC(=N)N)NC(=O)OCc1ccccc1 |  |  |  |  | pIC50 (Substance-P receptor): 4.48
10 | CSCC[C@H](NC(=O)[C@H](CC(C)C)NC(=O)[C@@H](Cc1c[nH]c2ccccc12)NC(=O)[C@H](Cc1ccccc1)NC(=O)[C@@H](Cc1ccccc1)NC(=O)[C@H](CCCN=C(N)N)NC(=O)[C@H](CC(N)=O)NC(=O)C1CCCN1C(=O)[C@H](CCCCN)NC(=O)C1CCCN1C(=O)[C@@H](N)CCCN=C(N)N)C(=O)O (stereo in doubt) | < 2 dose ratio | < 2 dose ratio | < 2 dose ratio | < 2 dose ratio | 
11 | COC(=O)[C@@H](CCSC)NC(=O)[C@H](CC(C)C)N(C)C(=O)CN(C)C(=O)[C@H](Cc1ccccc1)NC(=O)[C@@H](Cc1ccccc1)NC(=O)[C@H](CCC(N)=O)NC(=O)[C@H](CCC(N)=O)NC(=O)C1CCCN1C(=O)OC(C)(C)C (stereo in doubt) | < 2 dose ratio | < 2 dose ratio | < 2 dose ratio | < 2 dose ratio | 
12 | COC(=O)[C@@H](CCSC)NC(=O)[C@H](CC(C)C)N(C)C(=O)CN(C)C(=O)[C@H](Cc1ccccc1)NC(=O)[C@@H](Cc1ccccc1)NC(=O)[C@H](CCC(N)=O)NC(=O)[C@H](CCC(N)=O)NC(=O)C1CCCN1C(=O)[C@H](CCCCN)NC(=O)C1CCCN1C(=O)[C@@H](N)CCCN=C(N)N (stereo in doubt) | 2.5 dose ratio | < 2 dose ratio | < 2 dose ratio | < 2 dose ratio | 

Continued, in another order:

Row | Activity [1] | Activity [2] | Activity [3] | Activity [4] | SMILES | other results
13 | 68 dose ratio | 54.5 dose ratio | 18.5 dose ratio | 20 dose ratio | COC(=O)[C@@H](CCSC)NC(=O)[C@H](CC(C)C)SCCNC(=O)[C@H](Cc1ccccc1)NC(=O)[C@@H](Cc1ccccc1)NC(=O)[C@H](CCCN=C(N)N)NC(=O)[C@H](CC(N)=O)NC(=O)C1CCCN1C(=O)[C@H](CCCCNC(=O)OCc1ccccc1)NC(=O)C1CCCN1C(=O)[C@H](CCCN=C(N)N)NC(=O)OCc1ccccc1 (stereo in doubt) | 
14 | 19 dose ratio | 3.1 dose ratio | < 2 dose ratio | < 2 dose ratio | COC(=O)C(CCSC)NC(=O)[C@@H](CC(C)C)SCCNC(=O)[C@@H](Cc1ccccc1)NC(=O)[C@H](Cc1ccccc1)NC(=O)[C@H](CCC(N)=O)NC(=O)[C@H](CCC(N)=O)NC(=O)[C@H]1CCCN1C(=O)[C@H](CCCCN)NC(=O)[C@H]1CCCN1C(=O)[C@@H](N)CCCN=C(N)N (stereo in doubt) | 
15 | 49.3 dose ratio | 21.6 dose ratio | 4.5 dose ratio | 15.2 dose ratio | COC(=O)[C@@H](CCSC)NC(=O)[C@H](CC(C)C)SCCNC(=O)[C@@H](Cc1ccccc1)NC(=O)[C@H](Cc1ccccc1)NC(=O)[C@H](CCC(N)=O)NC(=O)[C@H](CCC(N)=O)NC(=O)[C@H]1CCCN1C(=O)[C@H](CCCCNC(=O)OCc1ccccc1)NC(=O)[C@H]1CCCN1C(=O)[C@H](CCCN=C(N)N)NC(=O)OCc1ccccc1 | Change in amplitude response [9]: -5%; Change in amplitude response [10]: 5%
16 | 37 dose ratio | 34 dose ratio | 15 dose ratio | 17.2 dose ratio | COC(=O)[C@@H](CCSC)NC(=O)[C@@H](CC(C)C)NC(=O)CNC(=O)[C@@H](Cc1c[nH]c2ccccc12)NC(=O)[C@@H](Cc1c[nH]c2ccccc12)NC(=O)[C@H](CCC(N)=O)NC(=O)[C@H](CCC(N)=O)NC(=O)[C@@H]1CCCN1C(=O)[C@H](CCCCNC(=O)OCc1ccccc1)NC(=O)[C@@H]1CCCN1C(=O)[C@H](CCCN=C(N)N)NC(=O)OCc1ccccc1 | 
17 | 10.7 dose ratio | 7.2 dose ratio | 6.2 dose ratio | 9.8 dose ratio | COC(=O)[C@@H](CCSC)NC(=O)C(CC(C)C)NC(=O)[C@@H](Cc1c[nH]c2ccccc12)NC(=O)[C@H](Cc1c[nH]c2ccccc12)NC(=O)[C@@H](Cc1c[nH]c2ccccc12)NC(=O)[C@H](CCC(N)=O)NC(=O)[C@H](CCC(N)=O)NC(=O)[C@@H]1CCCN1C(=O)[C@H](CCCCNC(=O)OCc1ccccc1)NC(=O)[C@@H]1CCCN1C(=O)[C@H](CCCN=C(N)N)NC(=O)OCc1ccccc1 (stereo in doubt) | 
18 | 3.4 dose ratio | 2.5 dose ratio | 2.7 dose ratio | 3.6 dose ratio | COC(=O)C(CCSC)NC(=O)[C@H](CC(C)C)SCCNC(=O)[C@@H](Cc1ccccc1)NC(=O)[C@@H](Cc1ccccc1)NC(=O)[C@H](CCC(N)=O)NC(=O)[C@H](CCC(N)=O)NC(=O)[C@H]1CCCN1C(=O)[C@H](CCCCN)NC(=O)[C@H]1CCCN1C(=O)[C@@H](N)CCCN=C(N)N (stereo in doubt) | 
